Series [1] has as its system Mus musculus. The experiment in a line: Compound was evaluated in vivo in blood samples from the orbital sinus for its concentration using Area under the time-concentration curve after 40 mg/kg intramuscular administration to mice. In kind it is ADME, organism-based. Also on record: dose 40 mg/kg, route intramuscular. The conditions noted are these: im. In outline:
(§1)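 Mice were dosed at 40 mg/kg, either orally with a blunt needle and syringe or intramuscularly, with separate groups for each route. Blood was drawn from the orbital sinus at 5, 15, 30, 60, 120 and 180 min. Urine was pooled over 24 h. Drug levels were measured by agar disk diffusion microbioassay with Salmonella enteritidis A9531 as the assay organism.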

Series [2] in a line: Compound was evaluated in vivo in blood samples from the orbital sinus for its concentration after a intramuscular administration 40 mg/kg in mice. In kind it is ADME, organism-based. Also on record: dose 40 mg/kg, route intramuscular. The conditions noted are these: mouse, im. In outline:
as §1

Series [3] can be described thus: Compound was evaluated in vivo in blood samples from the orbital sinus for its half life after 40 mg/kg of intramuscular administration in mice. The series is classed as ADME, organism-based. Also on record: dose 40 mg/kg, route intramuscular. The conditions noted are these: mouse, im.
The next series relates to Bacteroides fragilis. The experiment in a line: Compound was tested in vitro for its antibacterial activity (minimum inhibitory concentration) against Bacteroides fragilis A 22862. In kind it is functional. The conditions noted are these: A22862.
Series [4] concerns Enterococcus faecalis. The experiment in a line: In vitro antibacterial activity against Enterococcus faecalis A 9809. In kind it is functional.
The test system of series [5] is Escherichia coli. Briefly: In vitro antibacterial activity against Escherichia coli A 15119. The series is classed as functional.
The subject of a further series is Enterobacter cloacae. The experiment in a line: In vitro antibacterial activity against Enterobacter cloacae A 9656. In kind it is functional.
For another series, the system named is Haemophilus influenzae. The experiment in a line: In vitro antibacterial activity against Haemophilus influenzae A 21515. The series is classed as functional.
The next series deals with Klebsiella pneumoniae. Briefly: In vitro antibacterial activity against Klebsiella pneumoniae A 9664. In kind it is functional.
The subject of a further series is Morganella morganii. The experiment in a line: In vitro antibacterial activity against Morganella morganii A 15153. The series is classed as functional.
Series [6] deals with Mus musculus. Briefly: Compound was evaluated in vivo in urine sample collected over 24 hours for its concentration after 40 mg/kg intramuscular administration to mice. In kind it is functional. In outline:
as §1

Series [7] concerns Mus musculus. Briefly: Compound was evaluated in vivo in urine sample collected over 24 hours for its concentration after 40 mg/kg peroral administration to mice. In kind it is functional. The conditions noted are these: route oral. In outline: as §1
For series [8], the system named is Pseudomonas aeruginosa. Briefly: Compound was tested in vitro for its antibacterial activity (minimum inhibitory concentration, MIC) against Pseudomonas aeruginosa A 9843. In kind it is functional.
The next series relates to Proteus mirabilis. The experiment in a line: In vitro antibacterial activity (minimum inhibitory concentration, MIC) against Proteus mirabilis A 9900. The series is classed as functional.
The subject of series [9] is Pseudomonas aeruginosa. The experiment in a line: Compound was tested for the dose to protect 50% of mice from lethal infection against Pseudomonas aeruginosa A9843 after peroral administration to OF1-strain of female Swiss mice. The conditions noted are these: po, read-out: PD50. The series is classed as functional. In outline: (§2)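 Compounds dissolved in sterile water and given orally to female OF1 Swiss mice weighing 18-25 g, five mice per group.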

Series [10] in a line: Compound was tested for the dose to protect 50% of mice from lethal infection against Streptococcus pneumoniae after peroral administration to OF1-strain of female Swiss mice. The series is classed as functional. The conditions noted are these: po, read-out: PD50. In outline:
as §2

Series [11] deals with Staphylococcus aureus. Briefly: Compound was tested for the dose to protect 50% of mice from lethal infection against Staphylococcus aureus A 9606 after peroral administration to OF1-strain of female Swiss mice. In kind it is functional. The conditions noted are these: po, read-out: PD50. The method in brief: as §2
In the next series the test system is Serratia marcescens. The experiment in a line: In vitro antibacterial activity (minimum inhibitory concentration) against Serratia marcescens A 20019. The series is classed as functional.
The test system of a further series is Streptococcus pneumoniae. The experiment in a line: In vitro antibacterial activity against Streptococcus pneumoniae A 9585. The series is classed as functional.
The test system of series [12] is Staphylococcus aureus. The experiment in a line: In vitro antibacterial activity against Staphylococcus aureus A 24227. The series is classed as functional.
The subject of series [13] is Staphylococcus aureus. The experiment in a line: In vitro antibacterial activity (minimum inhibitory concentration, MIC) against Staphylococcus aureus A 9537. The series is classed as functional.
For series [14], the species on record is Mus musculus. The conditions noted are these: in vivo, po, 40 mg/kg.
The species entered for series [15] is Canis familiaris. The conditions noted are these: dog, in vivo, po, 25 mg/kg.
A short description of series [16]: in vivo. The conditions noted are these: dog, po, 25 mg/kg.
The nature of series [17]: in vivo. The conditions noted are these: mouse, blood, po, 40 mg/kg.
The nature of series [18]: in vivo. The conditions noted are these: dog, po, 25 mg/kg. The source holds these as a separate data set.
Series [19] has as its system Canis familiaris. Briefly: Compound was evaluated in vivo in urine sample collected over 24 hours for its concentration after 25 mg/kg peroral administration to dogs. The conditions noted are these: route oral.
Series [20] can be described thus: Compound was evaluated in vivo in blood samples from the orbital sinus for its concentration after a peroral administration of 40 mg/kg in mice. The series is classed as ADME, organism-based. Also on record: dose 40 mg/kg, route oral. The conditions noted are these: mouse, po. In outline:
as §1

The test system of series [21] is Escherichia coli. The experiment in a line: Compound was tested for the dose to protect 50% of mice from lethal infection against Escherichia coli A 15119 after peroral administration to OF1-strain of female Swiss mice. In kind it is functional. The conditions noted are these: po, read-out: PD50. The method in brief: as §2
For series [22], the system named is Mus musculus. The experiment in a line: Compound was evaluated in vivo in urine sample collected over 24 hours for its concentration after 40 mg/kg an intramuscular administration to mice. In kind it is functional. The method in brief: as §1
A short description of series [23]: Compound was evaluated in vivo in blood samples from the orbital sinus for its concentration after an intramuscular administration of 40 mg/kg in mice. In kind it is ADME, organism-based. The arrangement: dose 40 mg/kg, route intramuscular. The conditions noted are these: mouse, im. In outline:
as §1

Series [24] in a line: in vivo. The conditions noted are these: mouse, blood, po, 40 mg/kg. The source holds these as a separate data set.
For series [25], the system named is Enterococcus faecalis. The experiment in a line: Compound was tested in vitro for its antibacterial activity (minimum inhibitory concentration) against Enterococcus faecalis A 9809 (gram positive). In kind it is functional.

Molecules are shown by their SMILES. ≈ marks a conversion by molar mass, not a printed value. Where only a bound is given, the exact number is not on record here.

Consider `CC(C)(CF)n1cc(C(=O)O)c(=O)c2cc(F)c(N3CC[C@H](N)C3)cc21.CS(=O)(=O)O`, for which the S stood at 370 µg/mL. In addition, the AUC (commonly the area under the concentration-time curve, a measure of exposure) in the series on Mus musculus [1] was 14000 ng·h/mL. In series [2], the concentration peaked (Cmax) at 8000 ng/mL. For the same compound, the half-life (usually the time needed for the level to fall by half in the phase considered) in series [3] was determined as 1.82 h. Also, in the series with Bacteroides fragilis, the MIC came to 2 µg/mL. This compound gave an MIC in the series on Enterococcus faecalis [4] of 0.13 µg/mL. Also, in the series with Escherichia coli [5], the MIC was determined as 0.002 µg/mL. The MIC in the series with Enterobacter cloacae was found to be 0.004 µg/mL. This compound had an MIC against Haemophilus influenzae of 0.016 µg/mL. For the same compound, the MIC in the series on Klebsiella pneumoniae was 0.004 µg/mL. The MIC in the series with Morganella morganii amounted to 0.002 µg/mL. In the series on Mus musculus [6], this compound gave a UR of 27%. In addition, the UR with Mus musculus [7] was found to be 4%. Further, the MIC against Pseudomonas aeruginosa [8] was determined as 0.13 µg/mL. For the same compound, the MIC with Proteus mirabilis turned out to be 0.004 µg/mL. Further, the ED50 with Pseudomonas aeruginosa [9] is 23.7 mg/kg. In addition, the ED50 in series [10] is more than 50 mg/kg. The ED50 in the series on Staphylococcus aureus [11] was 26.4 mg/kg. The compound also had an MIC in the series with Serratia marcescens of 0.016 µg/mL. In the series on Streptococcus pneumoniae, this compound came in with an MIC of 0.06 µg/mL. This compound gave an MIC with Staphylococcus aureus [12] of 0.016 µg/mL. This compound also displayed an MIC against Staphylococcus aureus [13] of 0.03 µg/mL. Further, in the series filed under Mus musculus [14], the AUC worked out at 600 ng·h/mL. In addition, the AUC in the series filed under Canis familiaris [15] worked out at 7300 ng·h/mL. The Cmax (in general, the maximum level reached in the sampled fluid or tissue) in the series “in vivo [16]” amounted to 600 ng/mL. In the series “in vivo [17]”, this compound gave a Cmax of 1000 ng/mL. This compound also yielded a half-life in the series “in vivo [18]” of 7 h. Also, in the series with Canis familiaris [19], the UR is listed as 4.6%.
Turning to `CC(C)(C)n1cc(C(=O)O)c(=O)c2cc(F)c(N3CC[C@H](N)C3)cc21.CS(=O)(=O)O`, the S was determined as 250 µg/mL. Moreover, in the series on Mus musculus [1], the AUC amounted to 15000 ng·h/mL. The Cmax in series [20] was found to be 3000 ng/mL. The half-life in series [3] was 0.9 h. In the series on Bacteroides fragilis, the MIC came to 8 µg/mL. Moreover, the MIC in the series with Enterococcus faecalis [4] came out at 0.13 µg/mL. The ED50 in the series on Escherichia coli [21] is 9.5 mg/kg. This compound also registered an MIC in the series with Escherichia coli [5] of 0.016 µg/mL. In the series with Enterobacter cloacae, the MIC was 0.06 µg/mL. This compound also gave an MIC with Haemophilus influenzae of 0.008 µg/mL. Besides, the MIC in the series with Klebsiella pneumoniae came to 0.5 µg/mL. This compound registered an MIC in the series with Morganella morganii of 0.13 µg/mL. Further, the UR in the series with Mus musculus [22] was 24%. The UR in the series on Mus musculus [7] turned out to be 14%. This compound registered an MIC in the series on Pseudomonas aeruginosa [8] of 0.25 µg/mL. The compound further displayed an MIC with Proteus mirabilis of 0.06 µg/mL. Further, the ED50 with Pseudomonas aeruginosa [9] came out at 10.2 mg/kg. Besides, the ED50 in [10] is more than 25 mg/kg. Further, in the series on Staphylococcus aureus [11], the ED50 was 14.4 mg/kg. In the series on Serratia marcescens, this compound had an MIC of 0.13 µg/mL. The compound further registered an MIC against Streptococcus pneumoniae of 0.06 µg/mL. The MIC with Staphylococcus aureus [12] stood at 0.03 µg/mL. The compound further showed an MIC with Staphylococcus aureus [13] of 0.008 µg/mL. In addition, the Cmax in [23] is 6000 ng/mL. The same compound came in with an AUC in the series listed under Mus musculus [14] of 5000 ng·h/mL. Besides, the AUC in the series listed under Canis familiaris [15] turned out to be 30000 ng·h/mL. Also, in the series “in vivo [16]”, the peak level (Cmax) was 2800 ng/mL. In the series “in vivo [18]”, this compound returned a half-life of 4 h. Besides, the half-life in “in vivo [24]” came out at 1.1 h. The same compound gave a UR in the series on Canis familiaris [19] of 7.7%.
With `CC(C)(C)n1cc(C(=O)O)c(=O)c2cc(F)c(N3C[C@H]4CC3CN4)cc21`, the MIC in the series with Escherichia coli [5] was 0.5 µg/mL (≈ 1.39 µM); with Enterobacter cloacae, 0.25 µg/mL (≈ 0.696 µM); with Klebsiella pneumoniae, 0.13 µg/mL (≈ 0.362 µM); against Morganella morganii it was 2 µg/mL (≈ 5.56 µM); in the series with Pseudomonas aeruginosa [8], 0.5 µg/mL (≈ 1.39 µM); in the series with Proteus mirabilis, 4 µg/mL (≈ 11.1 µM). In addition, the MIC in the series with Enterococcus faecalis [25] stood at 2 µg/mL (≈ 5.56 µM); against Serratia marcescens it was 4 µg/mL (≈ 11.1 µM); in the series on Staphylococcus aureus [13], 0.5 µg/mL (≈ 1.39 µM).

Source of the values: ChEMBL document CHEMBL1125733, “Fluoronaphthyridines and -quinolones as antibacterial agents. 3. Synthesis and structure-activity relationships of new 1-(1,1-dimethyl-2-fluoroethyl), 1-[1-methyl-1-(fluoromethyl)-2-fluoroethyl], and 1-[1,1-(difluoromethyl)-2-fluoroethyl] substituted derivatives” (J Med Chem, 1991).
